Results: ChEMBL document CHEMBL1147607, “Side-chain length is important for shogaols in protecting neuronal cells from beta-amyloid insult” (2004)

Columns and labels:
IMR-32 = test: Effective dose to protect IMR-32 cells from beta-Amyloid (BA) insult was determined using MTT reduction assay; format: functional; details: Homo sapiens, read-out: ED50 (the source's name)
Summary of the method: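 IMR-32 human neuroblastoma cells in Minimum Essential Medium with Earle's salts and L-glutamine, 10% fetal bovine serum and 1% penicillin/streptomycin were run as in the PC12 protocol. Cells were co-exposed 24 h to βA(1-42) and test compound at five concentrations, final DMSO <1%. MTT was reduced for 1 h at 37 °C, then lysed overnight, with OD read at 570 nm. ED50 came from dose–response curves.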

PC-12 = test: Effective dose to protect PC12 cells from beta-Amyloid (BA) insult was determined using MTT reduction assay; format: functional; details: Rattus norvegicus, read-out: ED50 (the source's name)
Summary of the method: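 PC12 cells in high-glucose DMEM with 10% horse serum, 5% fetal calf serum and 1% penicillin/streptomycin were plated overnight. They were then co-incubated 24 h with βA(1-42) (DMSO stock) and test compound at five concentrations, final DMSO <1%. MTT was added for 1 h at 37 °C, then lysing buffer overnight at 37 °C, and OD read at 570 nm. Viability was referenced to DMSO-only and βA-only wells. ED50 came from dose–response curves; curcumin was the positive control.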

| Compound | EC50 (IMR-32) [µM] | EC50 (PC-12) [µM] |
| --- | --- | --- |
| CCCCCC/C=C/C(=O)CCc1ccc(O)c(OC)c1 | 12 | 8.6 |
| CCCCCCCCC/C=C/C(=O)CCc1ccc(O)c(OC)c1 | 3.3 | 1.8 |
| CCCCCCCC/C=C/C(=O)CCc1ccc(O)c(OC)c1 | 6.2 | 4.4 |
| CCCC/C=C/C(=O)CCc1ccc(O)c(OC)c1 | 37.4 | 29 |
| CCCCCCCCCCC/C=C/C(=O)CCc1ccc(O)c(OC)c1 | 0.5 | 0.2 |
| CCCCCCC/C=C/C(=O)CCc1ccc(O)c(OC)c1 | 8.8 | 5.9 |
| CCC/C=C/C(=O)CCc1ccc(O)c(OC)c1 | 61.2 | 45.9 |
| CCCCCCCCCC/C=C/C(=O)CCc1ccc(O)c(OC)c1 | 1.4 | 0.5 |
| COc1cc(/C=C/C(=O)CC(=O)/C=C/c2ccc(O)c(OC)c2)ccc1O [CURCUMIN] | 23.9 | 17.1 |
| CCCCC/C=C/C(=O)CCc1ccc(O)c(OC)c1 [SHOGAOL] | 24.2 | 16.3 |
| COc1cc(CCC(C)=O)ccc1O [ZINGERONE] | > 129 | > 129 |
